Results: ChEMBL document CHEMBL1145831 (J Med Chem, 2003)

Experiments:
Mus musculus [1] = test: In vivo antitumor activity against murine pancreatic adenocarcinoma and measured as % weight loss on a schedule of 3,5 days and at a total dose of 1 mg/kg; assay type: functional
How it was run: (§1)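 Mice bearing drug-sensitive murine pancreatic adenocarcinoma Panc-03 were dosed on the listed days at the listed total doses. Dosing solutions were made in water from stock solutions and injected within 20 min. Chlorohydrin solutions were acidified with 0.05% citric acid. Tolerance was recorded as body weight loss and number of deaths.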

Mus musculus [2] = test: In vivo antitumor activity against murine pancreatic adenocarcinoma and measured as % weight loss on a schedule of 3 days and at a total dose of 2 mg/kg; assay type: functional; how it was run: as §1
Mus musculus [3] = test: Ratio of the median tumor weight in the treatment group over the median tumor weight in the control group on a schedule of 3,5 days and at a total dose of 1.6 mg/kg; assay type: functional
How it was run: (§2)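 Panc-03 murine pancreatic adenocarcinoma in mice, with injectable solutions prepared in water from stock and given within 20 min; chlorohydrins were acidified with 0.05% citric acid. %T/C is median tumor weight of the treated group over that of the control group × 100, calculated when control median tumor weight reaches 1 g. T/C ≤ 42% is taken as significant activity.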

CCRF-CEM = test: In vitro growth inhibitory activity in the human CCRF-CEM leukemia cell line.; assay type: functional, cell-based
How it was run: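 CCRF-CEM human leukemia cells in log phase, 4.8 × 10⁴ cells per 2 mL well. Medium was RPMI-1640 with 10% dialyzed FBS and 25 mM HEPES. Compounds were serially diluted 1:3 in DMSO and added to duplicate wells, with DMSO-only controls, at 0.5% final DMSO. Cells were exposed 72 h at 37 °C in humidified 5% CO₂, then counted. IC50 in nM.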

Mus musculus [4] = test: Ratio of the median tumor weight in the treatment group over the median tumor weight in the control group on a schedule of 3,5 days and at a total dose of 1 mg/kg; assay type: functional; how it was run: as §2
Mus musculus [5] = test: In vivo antitumor activity against murine pancreatic adenocarcinoma and measured as % weight loss on a schedule of 3,5 days and at a total dose of 1.6 mg/kg; assay type: functional; how it was run: as §1
Mus musculus [6] = test: Ratio of the median tumor weight in the treatment group over the median tumor weight in the control group on a schedule of 3 days and at a total dose of 2 mg/kg; assay type: functional; how it was run: as §2
Mus musculus [7] = test: In vivo antitumor activity against murine pancreatic adenocarcinoma and measured as number of deaths on a schedule of 3,5 days and at a total dose of 1 mg/kg; assay type: ADME, organism-based; design: dose 1 mg/kg; conditions: 120 h; how it was run: as §1
Mus musculus [8] = test: In vivo antitumor activity against murine pancreatic adenocarcinoma and measured as number of deaths on a schedule of 3,5 days and at a total dose of 1.6 mg/kg; assay type: ADME, organism-based; design: dose 1.6 mg/kg; conditions: 120 h; how it was run: as §1
Mus musculus [9] = test: In vivo antitumor activity against murine pancreatic adenocarcinoma and measured as number of deaths on a schedule of 3 days and at a total dose of 2 mg/kg; assay type: ADME, organism-based; design: dose 2 mg/kg; conditions: 72 h; how it was run: as §1
Mus musculus [10] = test: In vivo antitumor activity against murine pancreatic adenocarcinoma and measured as number of deaths on a schedule of 1-6 days and at a total dose of 72 mg/kg; assay type: ADME, organism-based; design: dose 72 mg/kg; how it was run: as §1
Mus musculus [11] = test: In vivo antitumor activity against murine pancreatic adenocarcinoma and measured as % weight loss on a schedule of 1-6 days and at a total dose of 72 mg/kg; assay type: functional; how it was run: as §1
Mus musculus [12] = test: In vivo antitumor activity against murine pancreatic adenocarcinoma and measured as number of deaths on a schedule of 1-6 days and at a total dose of 162 mg/kg; assay type: ADME, organism-based; design: dose 162 mg/kg; how it was run: as §1
Mus musculus [13] = test: Ratio of the median tumor weight in the treatment group over the median tumor weight in the control group on a schedule of 1-6 days and at a total dose of 72 mg/kg; assay type: functional; how it was run: as §2
Mus musculus [14] = test: Ratio of the median tumor weight in the treatment group over the median tumor weight in the control group on a schedule of 1-6 days and at a total dose of 162 mg/kg; assay type: functional; how it was run: as §2
Mus musculus [15] = test: In vivo antitumor activity against murine pancreatic adenocarcinoma and measured as % weight loss on a schedule of 1-6 days and at a total dose of 162 mg/kg; assay type: functional; how it was run: as §1
Mus musculus [16] = test: In vivo antitumor activity against murine pancreatic adenocarcinoma and measured as % weight loss on a schedule of 5-10 day and at a total dose of 210 mg/kg; assay type: functional; how it was run: as §1
Mus musculus [17] = test: Ratio of the median tumor weight in the treatment group over the median tumor weight in the control group on a schedule of 5-10 day and at a total dose of 270 mg/kg; assay type: functional
How it was run: (§3)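 Murine pancreatic adenocarcinoma Panc-03 tumors in mice. T/C is the median tumor weight of the treated group over that of controls, ×100, taken when control median tumor weight reaches 1 g. T/C ≤42% counts as significant antitumor activity. Dosing solutions were prepared aqueous from stock solutions and injected within 20 min.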

Mus musculus [18] = test: In vivo antitumor activity against murine pancreatic adenocarcinoma and measured as number of deaths on a schedule of 5-10 day and at a total dose of 402 mg/kg; assay type: ADME, organism-based; design: dose 402 mg/kg; how it was run: as §1
Mus musculus [19] = test: Ratio of the median tumor weight in the treatment group over the median tumor weight in the control group on a schedule of 5-10 day and at a total dose of 210 mg/kg; assay type: functional; how it was run: as §2
Mus musculus [20] = test: In vivo antitumor activity against murine pancreatic adenocarcinoma and measured as % weight loss on a schedule of 5-10 day and at a total dose of 402 mg/kg; assay type: functional; how it was run: as §1
Mus musculus [21] = test: In vivo antitumor activity against murine pancreatic adenocarcinoma and measured as number of deaths on a schedule of 5-10 day and at a total dose of 270 mg/kg; assay type: ADME, organism-based; design: dose 270 mg/kg; how it was run: as §1
Mus musculus [22] = test: In vivo antitumor activity against murine pancreatic adenocarcinoma and measured as % weight loss on a schedule of 5-10 day and at a total dose of 270 mg/kg; assay type: functional; how it was run: as §1
Mus musculus [23] = test: In vivo antitumor activity against murine pancreatic adenocarcinoma and measured as number of deaths on a schedule of 5-10 day and at a total dose of 210 mg/kg; assay type: ADME, organism-based; design: dose 210 mg/kg; how it was run: as §1
Mus musculus [24] = test: Ratio of the median tumor weight in the treatment group over the median tumor weight in the control group on a schedule of 5-10 day and at a total dose of 402 mg/kg; assay type: functional; how it was run: as §3
Mus musculus [25] = test: In vivo antitumor activity against murine pancreatic adenocarcinoma and measured as number of deaths on a schedule of 3,5,7 days and at a total dose of 9 mg/kg; assay type: ADME, organism-based; design: dose 9 mg/kg; conditions: 168 h; how it was run: as §1
Mus musculus [26] = test: In vivo antitumor activity against murine pancreatic adenocarcinoma and measured as number of deaths on a schedule of 3,5,7 days and at a total dose of 36 mg/kg; assay type: ADME, organism-based; design: dose 36 mg/kg; conditions: 168 h; how it was run: as §1
Mus musculus [27] = test: Ratio of the median tumor weight in the treatment group over the median tumor weight in the control group on a schedule of 3,5,7 days and at a total dose of 9 mg/kg; assay type: functional
How it was run: (§4)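 Mice bearing the drug-sensitive murine pancreatic adenocarcinoma Panc-03. Dosing solutions were made in water from stock solutions and injected within 20 min of preparation; chlorohydrins were acidified with 0.05% citric acid. T/C (%) = median tumor weight of the treated group ÷ median tumor weight of controls × 100, calculated when control median tumor weight reached 1 g.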

Mus musculus [28] = test: In vivo antitumor activity against murine pancreatic adenocarcinoma and measured as number of deaths on a schedule of 3,5,7 days and at a total dose of 18 mg/kg; assay type: ADME, organism-based; design: dose 18 mg/kg; conditions: 168 h; how it was run: as §1
Mus musculus [29] = test: Ratio of the median tumor weight in the treatment group over the median tumor weight in the control group on a schedule of 3,5,7 days and at a total dose of 36 mg/kg; assay type: functional; how it was run: as §4
Mus musculus [30] = test: In vivo antitumor activity against murine pancreatic adenocarcinoma and measured as % weight loss on a schedule of 3,5,7 days and at a total dose of 18 mg/kg; assay type: functional
How it was run: (§5)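 Body weight loss was tracked in mice implanted with the Panc-03 murine pancreatic adenocarcinoma. Injections were given within 20 min of aqueous preparation from stock solutions, with chlorohydrins acidified using 0.05% citric acid.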

Mus musculus [31] = test: In vivo antitumor activity against murine pancreatic adenocarcinoma and measured as % weight loss 3,5,7 days and at a total dose of 9 mg/kg; assay type: functional; how it was run: as §5
Mus musculus [32] = test: Ratio of the median tumor weight in the treatment group over the median tumor weight in the control group on a schedule of 3,5,7 days and at a total dose of 18 mg/kg; assay type: functional; how it was run: as §4
Mus musculus [33] = test: In vivo antitumor activity against murine pancreatic adenocarcinoma and measured as % weight loss on a schedule of 3,5,7 days and at a total dose of 36 mg/kg; assay type: functional; how it was run: as §5

Compound: COc1ccc(C[C@H]2NC(=O)/C=C/C[C@@H]([C@H](C)[C@@H](O)[C@@H](Cl)c3ccc(CN4CCNCC4)cc3)OC(=O)[C@H](CC(C)C)OC(=O)C(C)(C)CNC2=O)cc1Cl.Cl.Cl
- Weight loss (Mus musculus [1]): -3%
- Weight loss (Mus musculus [2]): -26%
- T/C (Mus musculus [3]): 0%
- IC50 (CCRF-CEM): 0.021 nM
- T/C (Mus musculus [4]): 33%
- Weight loss (Mus musculus [5]): -16%
- T/C (Mus musculus [6]): 8%
- Death (Mus musculus [7]): 0
- Death (Mus musculus [8]): 0
- Death (Mus musculus [9]): 2

Compound: COc1ccc(C[C@H]2NC(=O)/C=C/C[C@@H]([C@H](C)[C@@H](O)[C@@H](Cl)c3cccc(C)c3)OC(=O)[C@H](CC(C)C)OC(=O)C(C)(C)CNC2=O)cc1Cl
- Death (Mus musculus [10]): 0
- Weight loss (Mus musculus [11]): 12%
- Death (Mus musculus [12]): 0
- T/C (Mus musculus [13]): 46%
- IC50 (CCRF-CEM): 0.3 nM
- T/C (Mus musculus [14]): 0%
- Weight loss (Mus musculus [15]): 7%

Compound: COc1ccc(C[C@H]2NC(=O)/C=C/C[C@@H]([C@H](C)[C@@H](O)[C@@H](Cl)c3ccccc3)OC(=O)[C@H](CC(C)C)OC(=O)C(C)(C)CNC2=O)cc1Cl
- Weight loss (Mus musculus [16]): -5%
- T/C (Mus musculus [17]): 0%
- Death (Mus musculus [18]): 0
- T/C (Mus musculus [19]): 0%
- Weight loss (Mus musculus [20]): -6%
- Death (Mus musculus [21]): 0
- Weight loss (Mus musculus [22]): -5%
- Death (Mus musculus [23]): 0
- T/C (Mus musculus [24]): 0%

Compound: COc1ccc(C[C@H]2NC(=O)/C=C/C[C@@H]([C@H](C)[C@@H](O)[C@@H](Cl)c3ccc(COC(=O)CN)cc3)OC(=O)[C@H](CC(C)C)OC(=O)C(C)(C)CNC2=O)cc1Cl.Cl
- Death (Mus musculus [25]): 0
- IC50 (CCRF-CEM): 0.013 nM
- Death (Mus musculus [26]): 3
- T/C (Mus musculus [27]): 0%
- Death (Mus musculus [28]): 0
- T/C (Mus musculus [29]): 0%
- Weight loss (Mus musculus [30]): -4%
- Weight loss (Mus musculus [31]): -2%
- T/C (Mus musculus [32]): 0%
- Weight loss (Mus musculus [33]): -20%
